In ChEMBL document CHEMBL1141076 (J Med Chem, 2005):

Tests used:
[1] = molecular target: T1, Cyclic nucleotide-gated channel alpha-1 (Bos taurus, UniProt Q00194); assay: Apparent dissociation constant against Cyclic nucleotide gated channel alpha 1 at 0 mV
T1 sequence (Q00194 whole entry): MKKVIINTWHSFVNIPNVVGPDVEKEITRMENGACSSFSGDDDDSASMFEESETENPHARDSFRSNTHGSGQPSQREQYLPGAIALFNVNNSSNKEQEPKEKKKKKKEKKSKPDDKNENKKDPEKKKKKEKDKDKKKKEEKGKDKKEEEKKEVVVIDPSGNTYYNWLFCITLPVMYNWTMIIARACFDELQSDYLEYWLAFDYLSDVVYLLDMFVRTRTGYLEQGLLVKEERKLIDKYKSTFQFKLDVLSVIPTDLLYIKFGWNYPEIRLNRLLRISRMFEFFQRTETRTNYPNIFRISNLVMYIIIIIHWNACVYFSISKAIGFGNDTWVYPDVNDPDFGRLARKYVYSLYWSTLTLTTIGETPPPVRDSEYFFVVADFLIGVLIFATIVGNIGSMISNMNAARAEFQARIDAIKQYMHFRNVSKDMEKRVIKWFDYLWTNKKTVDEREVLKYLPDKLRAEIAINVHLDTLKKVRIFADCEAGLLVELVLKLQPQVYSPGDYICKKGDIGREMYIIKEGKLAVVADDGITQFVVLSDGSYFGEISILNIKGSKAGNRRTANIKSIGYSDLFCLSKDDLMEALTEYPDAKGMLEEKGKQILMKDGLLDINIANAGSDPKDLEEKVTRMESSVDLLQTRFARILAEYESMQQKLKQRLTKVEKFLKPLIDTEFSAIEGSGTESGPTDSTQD
Method in brief: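 CNGA1 (bovine) expressed in Xenopus oocytes from 5-25 ng cRNA; inside-out patches at room temperature in symmetrical 130 mM NaCl, 2 mM HEPES, 1 mM EGTA, 0.02 mM EDTA, pH 7.6, saturating cGMP with blocker in bath. Depolarizations -80 to +60 mV in 10 mV steps. Fraction of current remaining fitted with Woodhull equation, giving KD at 0 mV and zδ.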

[2] = molecular target: T1, Cyclic nucleotide-gated channel alpha-1; assay: Apparent dissociation constant against Cyclic nucleotide gated channel alpha 1 at +40 mV
Method in brief: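 Bovine CNGA1 cRNA injected (5-25 ng) into Xenopus oocytes kept at 18 °C; inside-out excised patches recorded 1-6 days later at room temperature. Identical pipet/bath solution: 130 mM NaCl, 2 mM HEPES, 1 mM EGTA, 0.02 mM EDTA, pH 7.6. Blocker added to bath with saturating cGMP; steps -80 to +40 mV. End-of-pulse current corrected for ion accumulation/depletion. KD from I+D/I-D = KD/(KD+[D]).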

Row | SMILES | Kd [1] [µM] | Kd [2] [µM]
1 | CCCCNc1ccc(C(=O)OCC[N+](C)(C)CCCNCCCN)cc1 | 0.0069 | 3e-05
2 | CCCCNc1ccc(C(=O)OCC[N+](C)(C)CCCC)cc1 | 5.4 | 3.1
3 | CCCCNc1ccc(C(=O)OCC[N+](C)(C)CCCN)cc1 | 1.4 | 0.074
4 | CC(=O)NCCCCNc1ccc(C(=O)OCCN(C)C)cc1 | 4000 | 2500

Further lines, results first:

Row | Kd [1] [µM] | Kd [2] [µM] | SMILES
5 | 970 | 210 | CN(C)CCOC(=O)c1ccc(NCCCCN)cc1
6 | 10000 | 2300 | CN(C)CCOC(=O)c1ccc(N)cc1
